# In the library only some 4.3% were active in any assay of this set; here they are far more common.
# CHO parental Ca: counter-screen for OX1R antagonists: effect in parental CHO cells; parental CHO-K1, ATP-induced calcium, Fluo-8 fluorescence; inhibition, % at 5.6 µM; hit rate 0.63% among 330,000; AID 463079;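 active = inhibition above that plate's mean sample inhibition plus 3 SD, cut at about 26% in these data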
#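 Material: parental CHO cells / Compound: single nominal dose of 5.6 µM per compound / Signal: Fluo-8 fluorescence / Replicates: singlicate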
# GalR3 antag: blocks the human galanin receptor 3 | AID 651719 | hit rate 0.44% among 360,000 | HEK293 GalR3-CNG cAMP membrane potential fluorescence; galR3 body fused to GalR1 C-terminus | inhibition, % at 3 µM | O60755;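 active = inhibition above the screen-wide average plus 3 SD, cut at about 13% in these data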;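 note: forskolin and galanin both at EC90 stimulate the cells; cAMP rise reported by CNG channel membrane potential dye signal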
# Target sequence (O60755 1-299 limits assumed): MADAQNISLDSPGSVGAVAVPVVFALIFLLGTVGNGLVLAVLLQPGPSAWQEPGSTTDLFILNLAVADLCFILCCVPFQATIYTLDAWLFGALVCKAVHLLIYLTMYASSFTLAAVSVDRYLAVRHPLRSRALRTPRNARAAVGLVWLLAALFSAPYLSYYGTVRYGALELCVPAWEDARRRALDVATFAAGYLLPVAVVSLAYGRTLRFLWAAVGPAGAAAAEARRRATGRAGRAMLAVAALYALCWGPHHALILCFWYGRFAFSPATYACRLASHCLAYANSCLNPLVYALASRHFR
# TAAR1 antag: antagonists of human TAAR1. inhibition, % at 3 µM. hit rate 1.5% among 360,000. Q96RJ0. AID 624466. CHO RD-HGA16 TAAR1, Fluo-8 calcium fluorescence, antagonist;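 active = inhibition above a per-plate cutoff, the mean inhibition of test compounds on that plate plus 3 SD, cut at about 49% in these data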
# Target sequence (Q96RJ0 whole entry, looked up): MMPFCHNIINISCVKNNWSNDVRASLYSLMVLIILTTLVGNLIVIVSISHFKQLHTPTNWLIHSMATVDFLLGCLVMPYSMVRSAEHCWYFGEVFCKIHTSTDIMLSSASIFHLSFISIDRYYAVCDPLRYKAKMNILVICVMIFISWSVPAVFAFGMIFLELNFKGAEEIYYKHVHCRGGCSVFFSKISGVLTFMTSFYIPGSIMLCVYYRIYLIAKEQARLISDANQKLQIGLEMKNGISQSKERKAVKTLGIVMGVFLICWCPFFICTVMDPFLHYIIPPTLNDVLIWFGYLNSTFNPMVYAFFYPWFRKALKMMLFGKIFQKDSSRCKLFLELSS
#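 Test system – hTAAR1-expressing CHO RD-HGA16 cells, Gα16-coupled · Reagent – β-PEA at EC80 concentration, post-compound challenge · Compound dosing – 3 µM, single point · Timing – 140 s kinetic read after compound, 140 s after agonist · Detection – Fluo-8 intracellular calcium dye fluorescence, real-time kinetic reads · Control set – DMSO and EC80 PEA controls · Repeats – n of 1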
# OX1R antag-1: antagonists of human orexin 1 receptor. O43613. CHO/OX1R cells, Fluo-8 calcium fluorescence, orexin A. inhibition, % at 5 µM. hit rate 0.43% among 330,000. AID 434989;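 active = inhibition above its plate's threshold, mean inhibition of all tested compounds on the plate plus 3 SD, cut at about 37% in these data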
# TAAR1 ag: agonists of human TAAR1 | Q96RJ0 | CHO RD-HGA16 TAAR1, Fluo-8 calcium fluorescence; vehicle wells 0%, saturating PEA agonist 100% | activation, % at 3 µM | hit rate 0.99% among 360,000 | AID 624467;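 active = activation above the mean activation of all test compounds in the run plus 3 SD, cut at about 38% in these data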
#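 Test system: RD-HGA16 (CHO) cells co-expressing Gα16 and hTAAR1; dosing: one-point dosing at 3 µM (nominal); timing: 17-24 h seeding, 75 min 37 °C dye, 30 min RT; signal: kinetic Fluo-8 calcium fluorescence; read-out basis: % activation relative to PEA EC100 response; controls: DMSO and PEA EC100; replicates: n 1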
# OX1R antag-2: OX1R (human) antagonism | hit rate 1.8% among 330,000 | O43613 | OX1R-expressing cells, FRET antagonist read-out | inhibition, % at 6.6 µM; in the data active = inhibition mostly above about 38%, no sharp cut-off; inactive = mostly below about 40%
# GalR3 conf: confirmation of human galanin receptor 3 antagonists; AID 652245; inhibition, % at 3 µM; hit rate 59% among 1,600; HEK293 GalR3 CNG cAMP biosensor, membrane potential fluorescence; galR3 fused to GalR1 carboxy tail; challenged with forskolin and galanin at EC90; shares compounds with GalR3 antag;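 active = inhibition above the primary screen's cutoff, the mean inhibition of all screened compounds plus 3 SD, cut at about 13% in these data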
# CNG parental: parental cell agonism counter-screen for GalR3 antagonists | shares compounds with GalR3 antag | HEK293-CNG parental cells, cAMP membrane potential fluorescence; normalised: DMSO wells 0%, forskolin wells 100% | activation, % at 3 µM | hit rate 10% among 1,600 | AID 652268; in the data active = activation above about 1.3%
# Hits are given with their value; 0 = inactive; - = not tested or not shown; ! = a repeat was not active.
SMILES,CHO parental Ca,GalR3 antag,TAAR1 antag,OX1R antag-1,TAAR1 ag,OX1R antag-2,GalR3 conf,CNG parental
O=C(NCCCO)Nc1ccc2nc(-c3ccco3)c(-c3ccco3)nc2c1,0,-,-,0,-,0,-,-
Nc1oc2ccccc2c1C(=O)Cc1ccccc1O[C@@H]1O[C@H](CO)[C@@H](O)[C@H](O)[C@H]1O,0,15.7,0,0,0,0,0,0
CCCCCC(=O)NNC(=S)NC(C)=O,0,13,0,0,0,0,0,0
COc1ccc(-n2nc(C(=O)NCC(=O)NCC3COc4ccccc4O3)c3ccccc3c2=O)c(OC)c1 (configuration not stated),0,0,0,0,0,0,-,-
Cc1cc(C)c2cc(C=O)c(Cl)nc2c1,0,15,0,0,0,0,40,2.7
CCN(CC)c1ccc(C2=NNC(=O)CC2C)cc1[N+](=O)[O-] (configuration not stated),0,52.0,0,0,0,0,64.7,0
CSCCC(c1nc2ccccc2[nH]1)n1c(-c2cc(C(F)(F)F)cc(C(F)(F)F)c2)nc2ccccc21 (configuration not stated),-,0,0,-,0,-,-,-
COc1ccc(/C(C)=N/NC(=O)c2ccccc2OCc2ccccc2)c(OC)c1,0,0,0,0,0,0,-,-
O=c1c(-c2ccccc2)c(O)c2c(n1-c1ccccc1)CCCC2,0,0,0,0,0,0,-,-
Cc1cc(C)c(NC(=O)c2ccc3c(c2)NC(=O)C(C)S3)c(C)c1 (configuration not stated),0,0,0,0,0,0,-,-
COc1ccc(CCNC(=O)CSc2ccc(-c3ccco3)nn2)cc1,0,13.4,0,0,0,0,0,0
CC(=O)c1c(C)[nH]c(C(=O)COc2cc(C)ccc2C(C)C)c1C,74.1,72.8,72.4,62.2,0,84.4,112.8,0
Cc1sc2ncnc(NCc3cccs3)c2c1C,36,55,0,0,0,0,58,0
COCCNC(=O)c1cccc2c(-c3cccc(C(N)=O)c3)coc12,-,0,0,-,0,-,-,-
CN(C)S(=O)(=O)N1CCC(Oc2ccc(C(=O)NC3Cc4ccccc4C3)cc2)CC1,0,30.2,58.1,0,0,0,99.3,0
CCCCC(=O)Nc1cccc(-c2cn3ccccc3n2)c1,0,0,0,0,0,0,-,-
FC(F)c1nc2ccccc2[nH]1,0,0,0,0,0,0,-,-
Cc1cc(C(=O)Nc2cccc(/C=C/C(=O)O)c2)c(C)o1,0,46,0,0,0,0,88,0
Cc1cc2c(nc1C)CCCN2Cc1ccc(Br)cc1,-,0,0,-,0,-,-,-
Cc1ccc(C(CNC(=O)c2ccco2)N2CCN(C)CC2)cc1 (configuration not stated),0,0,0,0,0,0,-,-
O=[N+]([O-])c1cccc(C2=NCCC(c3ccccc3)O2)c1 (configuration not stated),0,22,0,0,0,0,0,0
COCCn1nnnc1C(C(C)C)N(Cc1ccccc1)Cc1cc2cc(OC)ccc2[nH]c1=O (configuration not stated),-,64.8,0,-,0,-,60.0,0
O=C(C1=C(c2ccccc2)C(=O)c2ccccc2C1=O)c1ccccc1,-,0,0,-,0,-,-,-
Cc1nc2sc(C#N)c(N)c2c2c1CCCC2,0,26.9,0,0,0,0,34.4,0
Cc1ccc(C(=O)NC2CCCc3c2cnn3-c2ccc(F)cc2F)cn1 (configuration not stated),38,97,0,0,0,0,110,0
SMILES,CHO parental Ca,GalR3 antag,TAAR1 antag,OX1R antag-1,TAAR1 ag,OX1R antag-2,GalR3 conf,CNG parental
CCC(C)(C)n1nnnc1CN(Cc1cc2cc(OC)c(OC)cc2[nH]c1=O)C1CCCC1,0,17.7,0,0,0,0,0,0
CC(=O)OCCCNc1cc(Sc2nc3ccccc3s2)c2nonc2c1[N+](=O)[O-],0,-,-,0,-,0,-,-
O=C(NCc1ccc(F)cc1)c1cc(C2CCCCN2C(=O)c2ccc(Cl)cc2)on1 (configuration not stated),-,0,0,-,0,-,-,-
CCOc1ccc(S(=O)(=O)N2CCN(C(=O)C3CC3C)CC2)cc1 (configuration not stated),0,0,0,0,0,0,-,-
O=C(O)c1cc(-c2ccccc2)nc2nc(N3CCCCC3)sc12,0,12.9,0,0,0,0,0,0
CC(C)CCNC(=O)CN(C)S(=O)(=O)c1cccc2nsnc12,0,0,0,0,0,0,-,-
COc1ccc(C(O)c2nccc3cc(OC)c(OC)cc23)cc1OC (configuration not stated),0,16.8,0,0,0,0,0,0
COc1cc(C(=O)N/N=C/C2CC=CCC2)cc(OC)c1OC (configuration not stated),0,13,0,0,0,0,0,0
O=C(COC(=O)c1ccc2c(c1Cl)C(=O)c1ccccc1C2=O)NC1CCCCC1,0,0,0,0,0,0,-,-
CCOC(=O)CSc1nnc(CNc2cccc(Cl)c2)n1-c1ccccc1,0,0,0,0,0,0,-,-
CCOC(=O)[C@]12CCC=C1N(Cc1cccc3ccccc13)C(=O)[C@H](CC(=O)NCc1ccc(C)o1)C2,-,0,0,-,0,-,-,-
CN(C(=O)c1ccc(NC(=O)C2CCN(C(=O)OC(C)(C)C)CC2)cc1)C1CCC1,0,0,0,0,0,0,-,-
Cc1ccccc1S(=O)(=O)/N=C(/c1ccccc1)N1CCOCC1,0,14,0,0,0,0,0,0
O=C1c2cccc(OCC(=O)N3CCCc4ccccc43)c2CCN1Cc1ccccc1,0,0,0,0,0,0,-,-
Cc1oc(-c2ccc(Cl)cc2)nc1CN1CCCC(C(=O)NCc2ccccn2)C1 (configuration not stated),0,0,0,0,0,0,-,-
C[C@H](NC(=O)N1CCn2c1nc1ccccc12)C(=O)NCc1ccc2c(c1)OCO2,0,0,0,0,0,0,-,-
CCNC(=O)C1(C)CCCN1Cc1cccc(C(F)(F)F)c1 (configuration not stated),-,0,0,-,0,-,-,-
Cc1cnc(C(=O)N2CCN(S(=O)(=O)c3ccc(F)c(F)c3F)CC2)cn1,0,0,0,0,0,0,-,-
Cc1sc2ncnc(NCC(O)c3ccccc3)c2c1C (configuration not stated),43,38,0,0,0,0,25,0
COc1cc(NC(=O)COC(=O)C2CC(O)CN2S(=O)(=O)c2ccc(Cl)cc2)c(C)cc1[N+](=O)[O-] (configuration not stated),-,24.0,0,-,0,-,47.0,0

# Source: PubChem BioAssay (The Scripps Research Institute Molecular Screening Center)
